Hits are enriched below; roughly 5.6% of the tested compounds scored in any of these assays.
NR3A LBD binder: modulators (binders) of human NR3A ligand-binding domain | AID 1259313 | Tm shift relative to glycine control, % at 25 µM | NR3A LBD differential scanning fluorimetry, Tm shift; 0% = protein alone, 100% = glycine-bound protein | 340,000 tested, 2.5% active;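 active = melting temperature shift of at least 10% of the positive control shift, at one fixed dose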
MPTP block: permeability transition pore inhibition; 360,000 tested, 1.4% active; isolated mouse mitochondria, Ca2+ swelling absorbance, 30 min; inhibition, % at 10 µM; AID 602449;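 active = inhibition of 50% or more, scaled per plate between neutral and stimulator controls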
UPR XBP1 act: activators of adaptive arm of unfolded protein response (XBP1); activation, % at 20 µM; AID 463104; CHO-XBP1 luciferase reporter, IRE1-XBP1 UPR activation, luminescence; percent of tunicamycin response, DMSO as zero; 330,000 tested, 0.33% active;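 active = versus positive control, 20 µM dose yields 30% or more activation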
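Material: CHO-XBP1 cells stably carrying IRE1-XBP1-driven luciferase reporter | Medium: F12 with 10% serum | Compound dosing: 20 µM single concentration, DMSO 1% | Incubation: Overnight seeding at 37 °C, 6 h compound treatment at 37 °C | Detection: Steady-Glo luminescence read | Read-out basis: % activation of reporter signal versus tunicamycin and DMSO controls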
aDG glyco up: alpha-DG glycosylation activation; 360,000 tested, 0.22% active; AID 624168; Pro5-aDG cells, alpha-DG glycosylation AlphaScreen (IIH6); 0% Pro5, 100% B10-LARGE cell signal; activation, % at 10 µM;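 active = activation of at least 8% versus controls, or a plate z-score of at least 8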;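 also: Pro5 are CHO cells carrying HIG-tagged alpha-DG that lacks glycosylation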
CHOP inh: inhibitors of CHOP induction in ER stress response | inhibition, % at 10 µM | CHO-K1 CHOP-promoter luciferase, tunicamycin-induced, 15-18 h | 220,000 tested, 3.8% active;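 active = compounds that reduced the stress-induced luciferase reporter signal by more than about 70% of percent inhibition, limit read from the data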
CHOP UPR activ: activators of apoptotic arm of unfolded protein response (CHOP); CHO-CHOP luciferase reporter, UPR activation, luminescence; percent of tunicamycin response over DMSO baseline; activation, % at 10 µM; 330,000 tested, 0.34% active; AID 449763;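 active = at 10 µM dose, activation of 40% or more, normalized to positive control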
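Dosing – one dose, 10 µM in 0.5% DMSO · System – CHO-CHOP cells, stable luciferase reporter of PERK-eIF2a-CHOP signalling · Input – 500 cells/well · Control set – tunicamycin 10 µg/mL final as positive, DMSO-only wells as negative · Timing – 6 h compound treatment, 37 °C · Measure – % activation vs tunicamycin · Technique – luminescence read with Steady-Glo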
Each line names hits and unclear results; the compound was inactive in the other large screens.

COc1ccc(CNc2nc(NC(C)=O)nn2-c2ccccc2)cc1	none (no result: CHOP inh)
COc1ccc(NC(=O)/C=C/c2cc(Br)ccc2OC)cc1	NR3A LBD binder 15
O=C(Nc1nc(-c2cccc3ccccc23)cs1)c1cnccn1	CHOP inh 93
CC(C)CC1NC(=O)N(CC(=O)Nc2ccc(-c3ccccc3)cc2)C1=O (centres undefined)	NR3A LBD binder 13 (no result: CHOP inh)
COc1ccc(C2CC(=O)Oc3cc(C)c(Cl)c(C)c32)cc1 (centres undefined)	none (no result: CHOP inh)
CC(=O)c1ccc(NC(=O)CSc2ccsc2[N+](=O)[O-])cc1	NR3A LBD binder 12 (no result: UPR XBP1 act, CHOP UPR activ)
CCOC(=O)CSC1=NC(=O)/C(=C/c2ccc(Br)cc2)S1	CHOP inh 102
CC(C)C[C@H](NC(=O)C1CCN(C(=O)[C@H](Cc2ccccc2)NC(=O)OC(C)(C)C)CC1)C(=O)O	none (no result: CHOP inh)
CCC(=O)NC1=C(Cl)C(=O)C(NC(=O)CC)=C(Cl)C1=O	CHOP inh 87
O=C(CSc1cccc[n+]1[O-])Nc1c(Br)cc([N+](=O)[O-])cc1Br	none
NC(=O)N/N=C/c1c(Sc2nnnn2-c2ccccc2)nc2ccccn2c1=O	NR3A LBD binder 29
CCCN(CC(=O)Nc1cc(Cl)ccc1Cl)C(=O)CN1C(=O)C2CCCCC2C1=O (centres undefined)	none (no result: CHOP inh)
Cc1ccn(CCC(=O)Nc2ccc3c(c2)OCO3)n1	none (no result: CHOP inh)
CCOC(=O)CSc1nc2c(sc(=S)n2-c2ccccc2OC)c(=O)n1Cc1ccco1	NR3A LBD binder 19
CCOC(=O)c1c(NC(=O)Nc2ccc(Cl)cc2)sc(C)c1C	none
Cc1ccccc1CCNC(=O)Cn1ccc2cc(S(=O)(=O)N3CCCC3)ccc21	none (no result: CHOP inh)
CC(=O)c1ccc(NC(=O)/C=C/c2ccc(C)cc2)cc1	NR3A LBD binder 20
Cc1ccc2oc3c(c(=O)c2c1)C(c1cccc(Br)c1)N(Cc1ccco1)C3=O (centres undefined)	CHOP inh 80.9 (no result: UPR XBP1 act, CHOP UPR activ)
CC1CC(C)CN(CCOc2cccc(Cl)c2Cl)C1 (centres undefined)	CHOP inh 73
COc1c(Br)cc(Br)cc1/C=N/NC(=O)c1ccncc1	none
O=C(Nc1cccnc1)c1sc(Nc2ccccc2)nc1-c1ccccc1	NR3A LBD binder 27.1
COc1ccc(NC(=O)c2cc3c(=O)n4ccccc4nc3n2C)cc1OC	CHOP inh 78
COCCn1c(SCC(=O)Nc2ccc(F)cc2)nc2c(oc3ccccc32)c1=O	CHOP inh 84
COc1ccc(C(=O)Nc2ccc(S(=O)(=O)Nc3cnc4ccccc4n3)cc2)cc1	none (no result: CHOP inh)
CS(=O)(=O)c1ccc(NS(=O)(=O)c2ccc(Cl)c(C(=O)NCc3ccco3)c2)cc1	none (no result: CHOP inh)
C=CCc1cc(C=O)cc(OC)c1OCc1ccc(Cl)cc1	none
Cc1ccc(-c2n[nH]c(=S)n2/N=C/C=C/c2ccccc2[N+](=O)[O-])cc1	none
COc1ccc(N(C(=O)CCl)C(C(=O)NCCc2ccccc2)c2cccs2)cc1Cl (centres undefined)	CHOP inh 110 (no result: UPR XBP1 act, CHOP UPR activ)
CCOC(=O)c1cc2c(ccn2C)n1CC(=O)N(Cc1ccccc1)c1ccc(F)cc1	CHOP inh 70
Cc1ccc(-c2cc(O)cc3sc(=O)oc23)cc1C	NR3A LBD binder 10
Cc1cc(C)cc(NC(=O)Nc2ccc3c(c2)N(C)C(=O)CS3)c1	CHOP inh 87
Nc1c(C(=O)N/N=C/c2ccccc2Cl)oc2nc(-c3ccccc3)cc(-c3ccco3)c12	none
O=C(Nc1ccc(S(=O)(=O)Nc2cnc3ccccc3n2)cc1)c1ccc(Cl)cc1Cl	none (no result: CHOP inh)
COc1ccc(/C=N/NC(=O)c2ccoc2C)cc1CN1CCN(c2ccc(F)cc2)CC1	none (no result: CHOP inh)
COC(=O)c1c(NC(=O)CN2CCN(Cc3ccc4c(c3)OCO4)CC2)sc(C)c1C	CHOP inh 80
Cc1ccc(CNC(=O)C2(NC(=O)Nc3ccc(C)cc3)CCCCC2)cc1	CHOP inh 79
O=[N+]([O-])c1ccc2cn[nH]c2c1	NR3A LBD binder 14.3
CSc1ccccc1NC(=O)Nc1ccccc1Cl	none
O=C(CNC(=O)Cc1ccccc1)NCC(=O)OCC(=O)c1cccc2ccccc12	NR3A LBD binder 12.4
Cc1onc(-c2ccccc2)c1C(=O)NNC(=O)c1ccccc1O	none (no result: CHOP inh)
O=C(c1ccc(Cl)cc1)C(CN1CCCCC1)c1ccccc1 (centres undefined)	CHOP UPR activ 203 (no result: NR3A LBD binder, CHOP inh)
CC(=O)Nc1ccc(S(=O)(=O)NC2=C(N3CCN(Cc4ccccc4)CC3)C(=O)c3ccccc3C2=O)cc1	none (no result: UPR XBP1 act, CHOP UPR activ)
O=C(NNC(=O)c1cc(-c2ccccc2)nc2ccccc12)Nc1cccc(Cl)c1	NR3A LBD binder 26
O=C(CSc1nnc(SCc2ccc(Cl)cc2)s1)N/N=C/c1ccc(Cl)cc1Cl	UPR XBP1 act 70, CHOP inh 73
OC[C@H]1O[C@@H](n2cnc3c(NCCc4ccccc4)ncnc32)C(O)[C@H]1O (some centres undefined)	none (no result: NR3A LBD binder, MPTP block, UPR XBP1 act, aDG glyco up, CHOP UPR activ)
CCCn1nc(NC(=O)CC)c2cc3cccc(C)c3nc21	NR3A LBD binder 12 (no result: CHOP inh)
O=C(CCc1cccc(Cl)c1)N1CCCC(Nc2ccccc2)C1 (centres undefined)	none (no result: CHOP inh)
O=C1COc2ccc(-c3csc(=Nc4ccc(OC(F)F)cc4)n3CC3CCCO3)cc2N1 (centres undefined)	CHOP inh 78.0
CCCNC(=O)C1CCN(S(=O)(=O)c2ccc3[nH]c(=O)ccc3c2)CC1	NR3A LBD binder 16.6 (no result: CHOP inh)
Cc1nc(Nc2ccccc2)c2oc3ccc(Cl)cc3c2n1	NR3A LBD binder 16 (no result: CHOP inh)
Cc1sc2ncnc(N(C)CCc3ccccn3)c2c1C	none
CCN1C(=O)[C@H]2[C@@H](c3ccc(-c4cc(C(C)=O)cs4)cc3)N3CCCC[C@@]3(C(=O)OC)[C@H]2C1=O	none (no result: CHOP inh)
CS(=O)(=O)NC1c2cccc3cccc(c23)C1Sc1nncn1/N=C/c1ccco1 (centres undefined)	NR3A LBD binder 20.1
CC(C)(C)c1ccc2c(c1)N(CC(=O)N1CCCC1)C(=O)CO2	none (no result: CHOP inh)
COc1ccc2cc(C(=O)Nc3ccc(O)cc3)sc(=O)c2c1OC	NR3A LBD binder 30.7
Cc1ccc(C(Sc2ccccc2)C(Cn2cncn2)C(=O)c2ccccc2)cc1 (centres undefined)	CHOP inh 93
COc1cccc(/C=C2/SC(=S)N(CC(=O)NNC(=O)c3ccccc3O)C2=O)c1	NR3A LBD binder 15.5 (no result: CHOP inh)
C[C@@H]1CN([C@H](C)CO)C(=O)CCCn2nncc2CO[C@H]1CN(C)Cc1ccc(C(F)(F)F)cc1	none (no result: NR3A LBD binder, UPR XBP1 act, CHOP inh, CHOP UPR activ)
CCCCOc1ccc(C(=O)NCC(=O)NC2CCN(Cc3ccccc3)CC2)cc1	none (no result: CHOP inh)
Nc1cccc2c(=O)[nH][nH]c(=O)c12	none (no result: UPR XBP1 act, CHOP inh, CHOP UPR activ)
Cc1[nH]ncc1-c1ccccc1Cl	none
Cc1ccc(NC(=O)c2noc3c2CCc2ccccc2-3)cc1	none
Cc1occc1-c1nnc(SCC(=O)Nc2nc(-c3ccccc3)cs2)o1	CHOP inh 72
CC(C)C[C@H](NC(=O)C1(c2ccccc2)CCN(C(=O)[C@H]2CSCN2C(=O)OC(C)(C)C)CC1)C(=O)O	NR3A LBD binder 14
CCC(ONc1ccccc1C(F)(F)F)(C(=O)NN(C)C)c1ccccc1 (centres undefined)	none (no result: CHOP inh)

From PubChem BioAssay
